Results as given in ChEMBL document CHEMBL5352504, “PINK1-Dependent Mitophagy Inhibits Elevated Ubiquitin Phosphorylation Caused by Mitochondrial Damage” (J Med Chem, 2023).
The source made the active and inactive calls. The calls are words filed in the database; no cut-off is given here.

Key:
[1] = target: Serine/threonine-protein kinase PINK1, mitochondrial (Homo sapiens) (UniProt Q9BXM7); experiment: Activation of PINK1 in human HeLa cells transfected with Parkin assessed as increase in Parkin phosphorylation at serine 65 at 50 uM incubated for 1 hr by Western blot analysis; type: cell-based
In short: (§1)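 HeLa cells transfected with Parkin were exposed to 50 μM compound for 1 h, with 10 μM CCCP for 3 h as a control. Cells were then lysed and immunoblotted for pSer65 Parkin, total Parkin, OPA1 and GAPDH (loading control). Untreated transfected and untransfected cells were included. Blots are representative of three repeat experiments.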

[2] = target: Serine/threonine-protein kinase PINK1, mitochondrial (Homo sapiens) (UniProt Q9BXM7); experiment: Activation of PINK1 in human HeLa cells transfected with Parkin assessed as prevention of OPA1 cleavage at 50 uM incubated for 1 hr by Western blot analysis; type: cell-based; in short: as §1
[3] = target: Serine/threonine-protein kinase PINK1, mitochondrial (Homo sapiens) (UniProt Q9BXM7); experiment: Activation of human PINK1 in human HeLa cells overexpressing Parkin assessed as phosphorylation of ubiquitin at serine 65 at 50 uM and measured after 24 hr by Western blot analysis; type: cell-based
In short: (§2)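 Parkin-transfected HeLa cells received 50 μM compound for 24 h. They were then either lysed directly or given 10 μM CCCP for 3 h before lysis. Lysates were immunoblotted for Ser65-phosphorylated ubiquitin, OPA1 cleavage and GAPDH. Untreated transfected and untransfected cells served as references.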

[4] = tested on: HeLa; experiment: Inhibition of ubiquitin phosphorylation in CCCP stimulated human HeLa cells overexpressing Parkin assessed as reduction in CCCP-induced ubiquitin phosphorylation at serine 65 at 50 uM preincubated for 24 hrs followed by CCCP stimulation for 3 hr by Western blot analysis; type: cell-based; conditions: time 27.0 hrs; in short: as §2
[5] = target: Serine/threonine-protein kinase PINK1, mitochondrial (Homo sapiens) (UniProt Q9BXM7); experiment: Activation of human PINK1 in human HeLa cells overexpressing Parkin assessed as phosphorylation of ubiquitin at serine 65 at 10 uM and measured after 3 hr by Western blot analysis; type: cell-based; conditions: filed as activator
In short: (§3)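 Parkin-transfected HeLa (DMEM, 10% FBS, 37 °C, 5% CO2) treated 3 h with 10 μM agent (CCCP control arm), with or without 24 h pre-treatment at 50 μM. Lysed in Tris pH 7.5 buffer with phosphatase/protease inhibitors, protein by Bradford, boiled in SDS buffer, immunoblotted for pUb Ser65, OPA1 (cleavage as depolarization read-out) and GAPDH loading control.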

[6] = tested on: HeLa; experiment: Induction of mitochondrial membrane depolarization in human HeLa cells overexpressing Parkin assessed as OPA1 cleavage at 10 uM and measured after 3 hrs by Western blot analysis; type: functional, cell-based; in short: as §3
[7] = target: T1, Serine/threonine-protein kinase Pink1, mitochondrial (Tribolium castaneum) (UniProt D6WMX4); experiment: Inhibition of recombinant Tribolium castaneum PINK1 using human ubiquitin as substrate assessed as substrate phosphorylation upto 100 uM
T1 sequence (whole entry): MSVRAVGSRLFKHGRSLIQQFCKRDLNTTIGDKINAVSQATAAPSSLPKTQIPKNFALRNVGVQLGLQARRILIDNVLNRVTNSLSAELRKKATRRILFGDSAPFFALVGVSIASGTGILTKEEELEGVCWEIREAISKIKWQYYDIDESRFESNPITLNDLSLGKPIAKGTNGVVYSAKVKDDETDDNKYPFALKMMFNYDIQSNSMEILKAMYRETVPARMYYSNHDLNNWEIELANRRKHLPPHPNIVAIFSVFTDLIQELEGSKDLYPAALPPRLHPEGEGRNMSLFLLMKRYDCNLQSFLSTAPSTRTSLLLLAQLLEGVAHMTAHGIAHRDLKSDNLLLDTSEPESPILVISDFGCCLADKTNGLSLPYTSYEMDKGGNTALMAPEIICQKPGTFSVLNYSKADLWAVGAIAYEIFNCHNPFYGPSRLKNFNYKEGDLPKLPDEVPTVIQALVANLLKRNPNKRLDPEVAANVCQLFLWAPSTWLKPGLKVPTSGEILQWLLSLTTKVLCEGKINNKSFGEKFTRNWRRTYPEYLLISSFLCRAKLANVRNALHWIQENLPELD

[8] = target: T1, Serine/threonine-protein kinase Pink1, mitochondrial (Tribolium castaneum); experiment: Inhibition of recombinant Tribolium castaneum PINK1 using human Parkin as substrate assessed as substrate phosphorylation upto 100 uM

Serine/threonine-protein kinase PINK1, mitochondrial (Homo sapiens), sequence (Q9BXM7 whole entry): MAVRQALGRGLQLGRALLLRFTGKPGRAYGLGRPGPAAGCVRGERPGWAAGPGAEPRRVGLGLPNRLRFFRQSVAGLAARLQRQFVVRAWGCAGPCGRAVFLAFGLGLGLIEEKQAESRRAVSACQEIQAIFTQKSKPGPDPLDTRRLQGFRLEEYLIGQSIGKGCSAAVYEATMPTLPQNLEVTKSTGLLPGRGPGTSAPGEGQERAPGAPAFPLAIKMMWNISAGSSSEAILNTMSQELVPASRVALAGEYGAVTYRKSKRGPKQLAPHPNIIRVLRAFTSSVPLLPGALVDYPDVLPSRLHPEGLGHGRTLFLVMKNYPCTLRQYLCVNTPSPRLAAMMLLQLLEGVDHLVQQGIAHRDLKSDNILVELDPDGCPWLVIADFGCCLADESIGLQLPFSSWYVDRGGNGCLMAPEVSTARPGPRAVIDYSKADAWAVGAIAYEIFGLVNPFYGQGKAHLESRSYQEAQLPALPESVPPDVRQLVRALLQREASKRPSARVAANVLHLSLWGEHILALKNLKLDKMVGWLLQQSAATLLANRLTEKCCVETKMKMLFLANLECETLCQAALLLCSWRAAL

## CC(C)Nc1ncnc2c1ncn2[C@@H]1O[C@H](CO)[C@@H](O)[C@H]1O
[1]; filed as activator
  Activity: Active
[2]
  Activity: inactive

## OC[C@H]1O[C@@H](n2cnc3c(NCCc4ccc(O)cc4)ncnc32)[C@H](O)[C@@H]1O
[1]; filed as activator
  Activity: Active
[2]
  Activity: inactive

## CC(C)(C)CNc1ncnc2[nH]cnc12
[1]
  Activity: inactive

## O=P(O)(O)OP(=O)(O)OP(=O)(O)OC[C@H]1O[C@@H](n2cnc3c(NCc4ccco4)ncnc32)[C@H](O)[C@@H]1O
[3]
  Activity: inactive
[4]
  inhibition: inactive

## c1ccc(CNc2ncnc3[nH]cnc23)cc1
[1]
  Activity: inactive

## CC(C)(C)CNc1ncnc2c1ncn2[C@@H]1O[C@H](CO)[C@@H](O)[C@H]1O
[1]
  Activity: inactive
[2]
  Activity: inactive

## O=C(Nc1ccc([N+](=O)[O-])cc1Cl)c1cc(Cl)ccc1O
[5]
  Activity: Active
[6]
  Activity: Active

## CC(C)Nc1ncnc2[nH]cnc12
[1]
  Activity: inactive

## O=P(O)(O)OP(=O)(O)OP(=O)(O)OC[C@H]1O[C@@H](n2cnc3c(NCc4ccccc4)ncnc32)[C@H](O)[C@@H]1O
[7]
  inhibition: inactive
[8]
  inhibition: inactive
